Bioassay records: PubChem BioAssay, Broad Institute
INS-1E GSIS act: GLuc luminescence reporter in INS-1E cells, primary screen for activators of glucose-dependent secretion of insulin; activation, % at 16.6 µM; 370,000 compounds, 0.61% hits; INS-1E GLuc reporter insulin secretion, 2-3 h;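 active = lowest replicate activation of at least 40%, so every replicate reaches that level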;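 also: 0% = median of neutral control wells and 100% = median of IBMX positive control wells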
Cneo AK release: Cryptococcus neoformans cell lysis inducers, primary screen, AK release luminescence, single concentration; lysis activity, % at 15 µM; C. neoformans lysis, adenylate kinase release luminescence, 4 h; normalised: neutral wells 0, clomiphene wells 100; 360,000 compounds, 0.2% hits;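 active = mean lysis activity across replicates of at least 80%, whatever share of replicates individually reach that level; inactive = mean lysis activity below 80%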
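Assay system: log-phase C. neoformans yeast / Quantity: yeast cell density of 5 × 10^6 cells/mL / Medium: fresh YPD growth medium / Compound: single dose / Timing: static 4 h at 37 °C with compound, 1 h detection / Measured by: adenylate kinase release luminescence / Read-out: lysis from increased AK signal / Benchmarks: Clomiphene as positive lysis control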
miR122 inh: miR-122 Renilla sensor signal increase in Huh7, primary screen, miR-122 inhibitor project, cell-based, single point, plate reader; 340,000 compounds, 0.3% hits; activation (reporter increase), % at 12.5 µM; AID 602342, 2012; Huh7 miR-122 Renilla luciferase sensor, 48 h; neutral wells = 0, positive control = 100;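 active = mean replicate activation score at least 90 and every replicate individually at or above 90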;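 also: higher luciferase means less miR-122 activity so hits act as miR-122 inhibitors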
HIV Env fusion: inhibitors of HIV-1 Env-driven cell-cell fusion, primary screen, HeLa-JRFL effector, CEM21 target cells, luciferase. inhibition, % at 12.3 µM. 360,000 compounds, 1.1% hits;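 active = mean replicate inhibition score of at least 50 and every replicate individually at or above 50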;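 also: 0% = plate neutral controls and 100% = maraviroc near 300 nM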
Ecoli rRNA inh: reduced GFP signal of wild-type E. coli, primary screen, bacterial rRNA inhibitor project, GFP/RFP fluorescence, OD600, single point. 350,000 compounds, 1.6% hits. E. coli WT GFP vs humanized-ribosome RFP mutants, 24 h; active compounds read low; DMSO median 0, no signal -100. GFP signal change (wild-type ribosome), % (concentration not given with the values). AID 720706, 2013;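 active = significant combined selectivity score with lowered wild-type GFP, culture density cut under 30%, mutant RFP and density less affected; inactive = any of these conditions unmet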
F508del corr: F508del CFTR correction, initial screen, CFBE line, single point | CFBE cells, YFP halide quenching; stimulated with forskolin plus potentiator P3; % fluorescence drop versus neutral controls | activity (quench increase), % at 7.58 µM | 350,000 compounds, 0.36% hits;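 active = mean added fluorescence quench of at least 8% versus neutral control, with both replicates also reaching 8%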;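 also: cells transiently co-express mutant CFTR-F508del with the halide-sensitive YFP; corrector assay measuring rescue of mutant channel to the surface after 24 h compound exposure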
* marks the source's active call; other numbers are inactive results; · = no result shown; [ ] = another dose, or the depositor's remark. Rows were chosen to be rich in hits. Some 3.1% of all compounds tested hit in one or more screens of this group.

SMILES	INS-1E GSIS act	Cneo AK release	miR122 inh	HIV Env fusion	Ecoli rRNA inh	F508del corr
Nc1nccc(SCc2ccc(Cl)cc2Cl)n1	·	3.8	·	-2.8	-2.3	2.4
O=C(C[C@H]1CC[C@H]2[C@@H](COC[C@H](O)CN2C(=O)c2ccccc2)O1)N1CCOCC1	-3.8	2.0	-3.1[16.7 µM]	-0.7[16.7 µM]	-1.1	3.4
CCCCOCCCNc1ncnc2c1[nH]c1ccccc12	·	1.0	13.2	88.0*	·	·
O=C(N[C@H]1C=C[C@H](CC(=O)N2CCOCC2)O[C@H]1CO)c1cccc(F)c1	2.7	-3.6	4.2[16.7 µM]	14.7[16.7 µM]	-0.3	1.8
O=C(C[C@@H]1C[C@H]2c3cc(NC(=O)Nc4ccc(F)cc4)ccc3O[C@H]2[C@H](CO)O1)NCC1CC1	-14.3	1.4	-2.7[16.7 µM]	94.8*[16.7 µM]	-2.1	0.3
CCOC(=O)N1CCN(C(=O)C[C@H]2C[C@@]3(C(=O)OC)C(=C[C@H](C(C)(C)C)O[C@@H]3C)N(CCC3=CCCCC3)C2=O)CC1	·	·	·	97.7*	3.4	-2.6
N#Cc1ccc(-c2ccc(C3[C@@H]4CN(C(=O)C5CCCC5)C[C@H]3N4)cc2)cc1 (some centres undefined)	9.0	·	·	·	-6.6	1.0
O=C(N/N=C/c1c[nH]c2ccccc12)c1cc(-c2ccc(-c3ccccc3)cc2)n[nH]1	·	-5.1	-13.6	-188.0	·	·
CNC(=O)C[C@H]1CC[C@H]2[C@@H](COc3ccc(NC(=O)Nc4ccc(C)cc4)cc3C(=O)N2C)O1	-5.1	6.4	-11.3[16.7 µM]	11.2[16.7 µM]	-1.3	3.5
CO[C@H](CN(C)C(=O)c1ccccc1F)[C@H](C)CN([C@@H](C)CO)S(=O)(=O)c1ccc(Cl)cc1	-6.5	-4.2	·	·	-0.7	0.3
COc1ccccc1N1CCN(C(=O)c2ccc(-c3ccccc3)cc2)CC1	19.6	-6.8	3.8	-10.5	-16.6	2.6
C[C@@H]1CN([C@H](C)CO)C(=O)c2cc(NC(=O)Nc3ccc(C(F)(F)F)cc3)ccc2O[C@@H](C)CCCCO[C@@H]1CN(C)C(=O)Cc1ccccc1	13.8	0.0	-4.9[16.7 µM]	-5.8[16.7 µM]	-1.4	2.7
C[C@@H]1CN([C@H](C)CO)C(=O)c2cc(NC(=O)Nc3ccccc3)ccc2O[C@@H](C)CCCCO[C@H]1CN(C)Cc1ccccc1	-15.3	1.8	1.7[16.7 µM]	-16.6[16.7 µM]	5.1	1.6
Cc1cc(C)c(O)c(-c2cc(C(=O)NCCc3ccc(S(N)(=O)=O)cc3)[nH]n2)c1	-17.5	-1.3	2.9	5.5	-33.3*	2.7
O=C(O)c1cc([N+](=O)[O-])ccc1Nc1ccccc1	-16.9	1.3	2.6	·	-34.1*	0.6
COc1ccc(NC(=O)N(C)C[C@H]2Oc3c(NC(=O)c4ccc(-c5nccs5)cc4)cccc3C(=O)N([C@H](C)CO)C[C@@H]2C)cc1	6.7	-2.3	-0.2[16.7 µM]	2.4[16.7 µM]	-1.8	-4.4
COc1ccc(NS(=O)(=O)c2cc(C)ccc2C)cc1	·	0.6	538.6*	·	·	·
N#C[C@H]1[C@H](c2ccccc2-c2ccc(F)cc2)[C@H](CO)N1c1ncc(-c2ccccc2)s1	-3.8	·	·	·	-2.1	1.3
CCn1c2ccccc2c2cc(NC(=O)c3ccco3)ccc21	-3.8	0.6	3.8	·	-34.5*	3.2
O=C(c1ccc2c(c1)OCO2)N(Cc1cccs1)C1(C(=O)NC2CCCCC2)CCCCC1	-9.1	·	·	103.3*	·	·
O=C(Nc1cccc(F)c1)N1CC(=O)N2[C@H](CO)[C@H](c3ccc(C#CCC4CCCC4)cc3)[C@@H]2C1	-14.2	·	·	·	0.4	-2.8
N#C/C(=C/c1ccc(N2CCCCC2)o1)C(=O)Nc1ccc(Cl)cc1	-11.0	-5.3	3.6	-49.8	·	·
COCC(=O)N1CC2(CN(Cc3ccc(OC)cc3)C2)c2c([nH]c3cc(OC)ccc23)[C@H]1CO	24.4	·	·	-2.6[16.7 µM]	0.3	2.3
C[C@H]1CC=CC[C@H](c2ccc3c(c2)OCO3)NC(=O)[C@@H](Cc2ccccc2)N(C)C(=O)c2ccccc2O1 (mixture of isomers)	-23.1	·	·	·	-7.6	·
Cc1cc(NC(=O)CS(=O)(=O)c2cn(Cc3cccc(C(F)(F)F)c3)c3ccccc23)no1	-16.0	-2.3	1.8	77.5*	-1.5	2.4
